Source: ChEMBL document CHEMBL4513216, “Probing the Open Global Health Chemical Diversity Library for Multistage-Active Starting Points for Next-Generation Antimalarials” (ACS Infect Dis, 2020)

Assay: Toxicity liver stage against HepG2, at 10uM
Format: cell-based
Set-up: test concentration 10 uM, cell line HepG2-A16-CD81EGFP
Conditions: human, HepG2-A16-CD81EGFP cells; read-out: INHIBITION
Summary of the method: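 Uninfected HepG2-A16-CD81EGFP cells, 3 × 10^3 per well, 1536-well, plated on prespotted compound at 10 μM final, parasite-free screening media added to match infected plates; puromycin 10 μM positive, DMSO 0.5% negative; run in parallel with 48 h PbLuc assay at 37 °C, 5% CO2; viability by CellTiter-Glo luminescence, normalized to controls.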

Structure (SMILES)	cytotoxicity at 10 µM [%]
CC(C)(C)CC(=O)N1CC[C@@H](CC(=O)O)[C@@H](CCN2CCCCC2)C1	-1.11
O=C(NC[C@H]1C[C@@H]2CCN1C[C@@H]2CN1CCCCC1)Nc1ccccc1	10
CC(=O)c1cccc(NC(=O)c2cnc(N3CCN(C)CC3)nc2C)c1	4.28
O=C1CCNc2ncc(-c3ccc(Cl)cc3)cc2CN1C1CC1	9.78
CC(C)Nc1oc(-c2ccc(S(=O)(=O)N(C)C)o2)nc1C#N	-11.6
CC(C)C1CC(=O)Nc2c1cnn2Cc1ccco1 (stereo unspecified)	1.27
Cc1cc(C)n(CCN2CCN(C(=O)c3ccccc3Br)CC2)n1	-4.86
COCCN1CCC2(CC1)CN(Cc1cccc(C)n1)C(=O)CO2	-4.52
COCCNC(=O)[C@@H]1C[C@H]2[C@H](CCN2c2cc(OC)ncn2)O1	8.56
COCCN1C2(CCN(C(=O)c3cccs3)C2)c2ccccc2S1(=O)=O (stereo unspecified)	-131
CCCc1noc(-c2ccc(-n3ncc(C(=O)O)c3C)nc2)n1	-1.4
CS(=O)(=O)N1CCC(C(=O)N2CCC3(CC2)OCCCO3)CC1	1.91
CN(C)C(=O)[C@H]1C[C@@H]2CCN(C3CCOCC3)C[C@H]2O1	-4.15
Cc1nn(Cn2ccc(C(=O)N3CCCC3)n2)c(C)c1Cl	0.748
Cc1nn(C(C)C)c2cnn(CC(=O)N3CCSCC3)c12	5.86
CCn1ncc2c(C(F)F)cc(-c3ccn(C)n3)nc21	-1.21
CCOCCCNC(=O)c1nn(CC)cc1Cl	2.06
Cc1cc(-c2ccnn2C)nc(C2CCN(S(C)(=O)=O)CC2)n1	0.425
Cc1cc(NC(=O)CN2CCN(C3CCCC3)C(=O)C2)nn1C	0.825
COCCNc1ccc(CC2CCCN(C3CCOCC3)C2)nn1 (stereo unspecified)	6.38
Cc1cccc(N2Cc3c(NC4CCCC4)ncnc3N(C)CC2=O)c1	10.3
CC(O)c1cn(Cc2ccc(Cl)cc2Cl)nn1 (stereo unspecified)	15.5
CC(NCC1(N(C)C)CCOCC1)c1ccc(S(C)(=O)=O)cc1 (stereo unspecified)	-3.27

Structure (SMILES)	cytotoxicity at 10 µM [%]
Cn1cc(NCCOc2ccc(F)cc2)cn1	-1.51
CC(C)C(N)C1=NC(=C2N=CN=N2)NO1 (stereo unspecified)	8.86
CCN(CC)S(=O)(=O)NCC1Cc2ccccc2O1 (stereo unspecified)	0.477
CCOCCC(=O)N1CCCC(c2cc(C(F)(F)F)[nH]n2)C1 (stereo unspecified)	-0.819
Cc1ccc(NC(=O)N(C)C)c(C(=O)OCC(=O)NC(C)C(C)C)c1 (stereo unspecified)	-14.9
Cc1noc(C)c1CNC(=O)Nc1ccc(N2CCSCC2)cc1	-1.61
COc1cc(CNc2nc(N3CCOCC3)ns2)cc(OC)c1OC	-5.23
CN(CC(=O)Nc1ccccc1C(=O)NC1CC1)Cc1ccccc1Cl	-8.18
Cc1cccc(NC(=O)CN(C)C(=O)c2ccc(-n3cccc3)nc2)n1	-4.4
Cc1cc(C)n(-c2cncc(N3CCC(C(=O)N(C)C)CC3)n2)n1	-16
Cc1ccc(C(=O)NCCNCC2CNc3ccnn3C2)cc1 (stereo unspecified)	7.41
CN1CCCN(C(=O)c2cnsn2)c2cc(F)ccc21	-4.03
O=C(NCc1cccnc1)NCC(O)c1cccc(C(F)(F)F)c1 (stereo unspecified)	-2.64
Cn1cnnc1-c1ccnc(NCc2ccc(Br)cc2)c1	2.87
CC(CNC(=O)c1nc(N2CCOCC2)ncc1Cl)c1ccccc1 (stereo unspecified)	0.666
NC(=O)c1cccc(OCCC(=O)NC2CCc3c(F)cccc32)c1 (stereo unspecified)	9.86
O=C(c1coc2ccccc12)N1CCCC1	-1.15
CCN(CC(=O)Nc1c(C)nn(C)c1C)CC(O)c1ccc(C)cc1 (stereo unspecified)	-8.14
Cn1nnc2cc(C(=O)NS(=O)(=O)c3cccc(C#N)c3)ccc21	-6.29
O=C1OCCN1c1cccc(CNCc2cc(F)ccc2F)c1	25.3
Cc1nccc(CNC(=O)NCC(C)Oc2ccccc2F)n1 (stereo unspecified)	-13.2
Cc1noc(C)c1CN(C)C(=O)COc1cccc(C#N)c1	5.3
COCCOCC(=O)Nc1nc2c(OC)cc(F)cc2s1	-1.29

Structure (SMILES)	cytotoxicity at 10 µM [%]
O=C(c1c(O)cnc2ccccc12)N1CCCSCC1	-9.7
CCNC(=O)CCC(=O)Nc1nc(C)c(Cc2ccc(F)cc2)s1	6.68
COc1ncccc1NC(=O)N1CCC(CNC(C)=O)CC1	3.61
CCOC(=O)NC(CNC(=O)c1ncccn1)CC(C)C (stereo unspecified)	-4.92
Cc1occc1C(=O)Nc1ccnc(OC2CCOC2)c1 (stereo unspecified)	-12.8
Cn1ncc2c1C(COCC1CC1)CN(c1ncc(F)cn1)C2 (stereo unspecified)	12.1
O=C([C@H]1CCCO1)N1CCC2(CC1)Cc1ccccc1CNC2=O	-101
COc1ncccc1CN1CCn2c(Cn3cncn3)cnc2C1	-3.17
Cc1cc2[nH]c(CN3CCCCC3c3cccc(F)c3)cc(=O)n2n1 (stereo unspecified)	1.29
CC(C)N(C)C(=O)Cn1ncc(N(C)CCc2ccccc2)cc1=O	0.562
CCN1CC2(CCN(C(=O)c3nc4cc(C)ccn4c3F)CC2)CC1=O	12.3
Cc1ccncc1C(=O)N1C[C@@H]2CN(c3ncccn3)C[C@]2(C(=O)O)C1	2.36
Cc1csc(CNc2nc3c(s2)c(C)nn3C)n1	-109
CN(Cc1nc(COc2ccccc2)no1)CC1Cc2ccccc2O1 (stereo unspecified)	-4.4
Cc1c[nH]c(CN2CC[C@@]3(O)CCN(C(=O)C4CCCC4)C[C@H]3C2)n1	3.11
CCC[C@H]1CN(CCOC)C[C@@H]1NC(=O)Cn1cc(C)cn1	4.83
Cc1oncc1S(=O)(=O)N1CCCC(C)(Cc2ccc3c(c2)OCO3)C1 (stereo unspecified)	1.3
NCC1Cc2cc(-c3cnccn3)cc(Cl)c2O1 (stereo unspecified)	6.82
COCCc1noc(CNC(=O)C2CC(=O)N(C(C)(C)C)C2)n1 (stereo unspecified)	3.77
NC(=O)CN1CCCC(C(=O)N2CCC(O)(Cc3ccccc3)CC2)C1 (stereo unspecified)	-7.36
Cc1cc(NC2CCN(c3ccc(F)cc3)CC2)n2nc(C)cc2n1	-0.527
O=C(c1ccnc(N2CCOC(C(F)(F)F)C2)c1)N1CCCC1 (stereo unspecified)	-3.5
Cc1ccc(CN2CCN(c3ncccc3Cl)CC2CCO)cc1 (stereo unspecified)	-1.04

Structure (SMILES)	cytotoxicity at 10 µM [%]
CCc1cc(NC2CCN(Cc3ccccc3F)CC2)n2nccc2n1	-6
CCC[C@@H]1CN(C(=O)c2ccccc2-c2ncc[nH]2)C[C@H]1N(C)C	-3.17
CN(C)Cc1ccc(C2CCCCN2C(=O)c2cccnn2)cc1 (stereo unspecified)	-3.29
CN(CC1CCCCO1)c1nncc(-c2cccc(F)c2)n1 (stereo unspecified)	8.01
Cc1cccc(=O)n1CCCNc1nc(N(C)C)nc2c1CCNCC2	-10.2
O=C(c1ccc2sccc2c1)N1CCC(C(=O)O)(n2ccnc2)CC1	2.69
COc1ccc(C(=O)NCc2cc(N3CCOCC3)ncn2)o1	4.39
COc1cc(C(=O)N2CCC(O)(CN3CCOCC3)C(C)(C)C2)ccn1 (stereo unspecified)	-9.61
O=C(NC1CCOCC1)C1CC(=O)N(Cc2ccccn2)C1 (stereo unspecified)	-0.0985
CC(C)n1cnnc1CN(C)CC1CCCNC1 (stereo unspecified)	3.05
CCC(C(=O)NCc1nc(C)cc(C(F)(F)F)n1)n1cccn1 (stereo unspecified)	-17.1
CCN1CCN(C(=O)c2cnc(Cc3c(Cl)cccc3Cl)nc2O)CC1	2.57
CCN(Cc1cc(-c2ccccn2)no1)C1CCS(=O)(=O)C1 (stereo unspecified)	-14.9
CCc1cn[nH]c1C1CCCN(C(=O)c2noc(C)c2COC)C1 (stereo unspecified)	-1.67
COc1ccc(-n2ncc(C(C)NCc3cnc(SC)nc3)c2C)cc1 (stereo unspecified)	0.423
CC(C)n1cnnc1CN(C)C(=O)c1ccccc1N1CCOCC1	1.47
O=C(Cc1cccnc1)N1CCC(OCc2ccccc2)CC1	-1.96
CC(=O)N1CCCn2nc(CNS(=O)(=O)N3CCCCCC3)cc2C1	3.74
c1ccc(CN2CCN(c3ccc4nncn4n3)CC2)nc1	-1.1
CN(Cc1cnn(C)c1)C(=O)CN1CCCC(Cn2cncn2)C1 (stereo unspecified)	-0.808
O=C(NCCNc1ccccn1)N1CCC(O)CC1	-8.66
CCOC(=O)c1sc2ccsc2c1CNS(C)(=O)=O	-12
CCOCCCNC(=O)Nc1ccc(F)c(C(N)=O)c1	-16.9

Structure (SMILES)	cytotoxicity at 10 µM [%]
Cc1nccn1C1CCCN(C(=O)Cc2cn3ccccc3n2)C1 (stereo unspecified)	-20.9
CCC(CNC(=O)Nc1cnn(CC)c1)N1CCc2ccccc2C1 (stereo unspecified)	4.72
COc1c(C2CCCN2C(=O)c2ccc(C#N)cc2)c(C)nn1C (stereo unspecified)	-1.72
COc1ccc(C2=CCN(C(=O)C3CCCN(C(N)=O)C3)CC2)cc1 (stereo unspecified)	-10.1
CNc1cc(N2CCCC2CNCc2cnc(C)cn2)ncn1 (stereo unspecified)	-4.51
Cc1noc2ncc(C(=O)N3CCCC3c3cnn(C)c3)cc12 (stereo unspecified)	-6.2
Cn1ccnc1CN1CCCC1c1noc(C2CC2)n1 (stereo unspecified)	0.265
COCCNC(=O)NCCc1ccn(-c2ccccc2)n1	-0.0722
Cc1cnn(CC2CCCN2C(=O)c2ccc3cc[nH]c3c2)c1 (stereo unspecified)	0.409
CC(C)C(C)NC(=O)c1ncn2c1CN(C)S(=O)(=O)c1ccccc1-2 (stereo unspecified)	-132
CN(C)CCN1CCN(Cc2cccs2)Cc2cccnc21	-3.24
O=C(c1ccncc1)N1CCN(Cc2cccnc2)c2ncccc2C1	-1.16
CNC(=O)[C@@H]1C[C@H]2CN(C(=O)c3ccco3)C[C@H]2N1C	-2.85
COc1ccc(CN2CCn3cc(Cn4cccn4)nc3C2)cc1	13.4
CN1C(=O)C[C@H]2[C@H]1CCN2Cc1cccc(C#N)c1	-75.6
O=C(NCc1ccccc1F)C1=NOC2(CCNC2)C1 (stereo unspecified)	3.23
Cc1ccc(CN2CC[C@H]3CO[C@H](CN4CCCC4)[C@H]3C2)o1	-115
O=C1NCC2=Nc3ccccc3NC(c3ccccc3)C12 (stereo unspecified)	1.14
CCCSCC(=O)N1C[C@@H]2CC[C@H]1CN(Cc1cccnc1)C2	1.64
